Tests used:
Mus musculus [1] = species: Mus musculus; experiment: Protective index, ratio of TD50 for neurotoxicity in C57B/6 mouse to ED50 for anticonvulsant activity in C57B/6 mouse; assay type: functional
How it was run: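 Protective index computed as TD50 (rotarod, 30 min after ip dosing in polyethylene glycol-400) divided by ED50 in the maximal electroshock test at 30 min, both values from dose-response plots analysed with the NINDS program.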

Mus musculus [2] = experiment: Anticonvulsant activity in ip dosed C57B/6 mouse assessed as protection against maximal electroshock-induced seizure after 30 mins; assay type: functional; details: C57B/6, ip, 0.5 h
Mus musculus [3] = experiment: Anticonvulsant activity in ip dosed C57B/6 mouse assessed as protection against isoniazid-induced tonic seizure administered 30 mins before isoniazide challenge measured after 1 hrs; assay type: ADME, organism-based; details: C57B/6, ip
Mus musculus [4] = experiment: Anticonvulsant activity in ip dosed C57B/6 mouse assessed as protection against 3-mercaptopropionic acid-induced tonic seizure administered 30 mins before 3-mercaptopropionic acid challenge measured after 1 hrs; assay type: ADME, organism-based; details: C57B/6, ip
How it was run: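 Test compound given ip in polyethylene glycol-400; 30 min later 3-mercaptopropionic acid 40 mg/kg in saline injected sc. ED50 taken as the dose preventing tonic convulsions in 50% of treated mice.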

Mus musculus [5] = experiment: Anticonvulsant activity in C57B/6 mouse assessed as protection against strychnine-induced tonic seizure at 300 mg/kg, ip administered 30 mins before strychnine challenge measured after 30 mins; assay type: ADME, organism-based; parameters: dose 300 mg/kg, route intraperitoneal; details: in vivo, 0.5 h
How it was run: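 Mice given test compound ip in polyethylene glycol-400; 30 min later strychnine chlorhydrate in saline (1.2 mg/mL, 1 mL/kg) injected sc, a dose set by dose-percent effect curve to convulse 100% of animals. Mice held in individual cages and observed 30 min for convulsions.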

[6] = Neurotoxicity in ip dosed C57B/6 mouse after 30 mins by rotarod test; assay type: toxicity, organism-based; details: in vivo
How it was run: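 Rotarod: 30 min after ip compound in polyethylene glycol-400, mice were placed on a 1-inch knurled plastic rod turning at 6 rpm for 1 min. Neurotoxicity was scored as failure to keep balance in each of three trials.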

Mus musculus [7] = experiment: Anticonvulsant activity in ip dosed C57B/6 mouse assessed as protection against pentylenetetrazole-induced clonic seizure administered 30 mins before pentylenetetrazole challenge measured after 30 mins; assay type: ADME, organism-based; details: C57B/6, ip, 0.5 h
How it was run: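 Pentylenetetrazole 85 mg/kg sc, a dose set by dose-percent effect curve to give clonic seizures in 100% of mice, injected 30 min after ip compound in polyethylene glycol-400.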

Mus musculus [8] = experiment: Anticonvulsant activity in ip dosed C57B/6 mouse assessed as protection against thiosemicarbazide-induced tonic seizure administered 30 mins before thiosemicarbazide challenge measured after 1 hrs; assay type: ADME, organism-based; details: C57B/6, ip

c1ccc(COc2ccc3c(c2)CCc2nncn2-3)cc1
Ratio TD50/ED50 (Mus musculus [1]): 3.5

Fc1ccc(COc2ccc3c(c2)CCc2nncn2-3)cc1
ED50 (Mus musculus [2]): 11.1 mg/kg

c1ccc(COc2cc3nncn3c3ccccc23)cc1
Ratio TD50/ED50 (Mus musculus [1]): 12
ED50 (Mus musculus [3]): 38 mg/kg
ED50 (Mus musculus [4]): 9.5 mg/kg
Activity (Mus musculus [5]): Not Active
TD50 at 0.5 h [6]: 274 mg/kg
ED50 (Mus musculus [7]): 27.4 mg/kg
ED50 (Mus musculus [8]): 19 mg/kg
ED50 (Mus musculus [2]): 22.8 mg/kg

CCOc1cc2nncn2c2ccccc12
Ratio TD50/ED50 (Mus musculus [1]): 1.4
TD50 at 0.5 h [6]: 131 mg/kg
ED50 (Mus musculus [2]): 91.3 mg/kg

CCCCCOc1cc2nncn2c2ccccc12
Ratio TD50/ED50 (Mus musculus [1]): 2.6
TD50 at 0.5 h [6]: 63.4 mg/kg
ED50 (Mus musculus [2]): 24.5 mg/kg

Cc1ccc(COc2cc3nncn3c3ccccc23)cc1
ED50 (Mus musculus [2]): > 100 mg/kg

Clc1ccc(COc2cc3nncn3c3ccccc23)cc1
ED50 (Mus musculus [2]): > 100 mg/kg

Fc1ccc(COc2cc3nncn3c3ccccc23)cc1
ED50 (Mus musculus [2]): > 100 mg/kg

Clc1cccc(Cl)c1COc1cc2nncn2c2ccccc12
ED50 (Mus musculus [2]): > 100 mg/kg

Brc1ccccc1COc1cc2nncn2c2ccccc12
ED50 (Mus musculus [2]): > 100 mg/kg

Fc1ccccc1COc1cc2nncn2c2ccccc12
Ratio TD50/ED50 (Mus musculus [1]): 9
TD50 at 0.5 h [6]: 228 mg/kg
ED50 (Mus musculus [2]): 25.4 mg/kg

Fc1cccc(COc2cc3nncn3c3ccccc23)c1
ED50 (Mus musculus [2]): > 100 mg/kg

Clc1ccc(COc2cc3nncn3c3ccccc23)c(Cl)c1
ED50 (Mus musculus [2]): > 100 mg/kg

Clc1ccccc1COc1cc2nncn2c2ccccc12
ED50 (Mus musculus [2]): > 100 mg/kg

Brc1ccc(COc2cc3nncn3c3ccccc23)cc1
ED50 (Mus musculus [2]): > 100 mg/kg

COc1cc2nncn2c2ccccc12
Ratio TD50/ED50 (Mus musculus [1]): 1.1
TD50 at 0.5 h [6]: 102 mg/kg
ED50 (Mus musculus [2]): 93 mg/kg

CCCCOc1cc2nncn2c2ccccc12
Ratio TD50/ED50 (Mus musculus [1]): 1.5
TD50 at 0.5 h [6]: 54.8 mg/kg
ED50 (Mus musculus [2]): 36.7 mg/kg

CCCCCCCCOc1cc2nncn2c2ccccc12
ED50 (Mus musculus [2]): > 100 mg/kg

CCCOc1cc2nncn2c2ccccc12
Ratio TD50/ED50 (Mus musculus [1]): 1.4
TD50 at 0.5 h [6]: 94.7 mg/kg
ED50 (Mus musculus [2]): 65.7 mg/kg

CCCCCCCOc1cc2nncn2c2ccccc12
Ratio TD50/ED50 (Mus musculus [1]): 1.6
TD50 at 0.5 h [6]: 110 mg/kg
ED50 (Mus musculus [2]): 68.2 mg/kg

CCCCCCOc1cc2nncn2c2ccccc12
Ratio TD50/ED50 (Mus musculus [1]): 5.8
TD50 at 0.5 h [6]: 110 mg/kg
ED50 (Mus musculus [2]): 19 mg/kg

NC(=O)N1c2ccccc2C=Cc2ccccc21 [CARBAMAZEPINE]
Ratio TD50/ED50 (Mus musculus [1]): 6.4
ED50 (Mus musculus [3]): 22.8 mg/kg
ED50 (Mus musculus [4]): 13.7 mg/kg
Activity (Mus musculus [5]): Not Active
TD50 at 0.5 h [6]: 76.1 mg/kg
ED50 (Mus musculus [7]): 11.4 mg/kg
ED50 (Mus musculus [8]): 19.7 mg/kg
ED50 (Mus musculus [2]): 11.8 mg/kg
